ChEMBL document CHEMBL1128243, “Three-dimensional quantitative structure-activity relationships of sulfonamide endothelin inhibitors” (J Med Chem, 1995)

molecular target: T1, Endothelin-1 receptor (Rattus norvegicus, UniProt P26684); experiment: Inhibition of [125I]endothelin-l binding to endothelin A receptor of rat thoracic aorta smooth muscle cells; assay type: tissue-based
T1 sequence (P26684 whole entry): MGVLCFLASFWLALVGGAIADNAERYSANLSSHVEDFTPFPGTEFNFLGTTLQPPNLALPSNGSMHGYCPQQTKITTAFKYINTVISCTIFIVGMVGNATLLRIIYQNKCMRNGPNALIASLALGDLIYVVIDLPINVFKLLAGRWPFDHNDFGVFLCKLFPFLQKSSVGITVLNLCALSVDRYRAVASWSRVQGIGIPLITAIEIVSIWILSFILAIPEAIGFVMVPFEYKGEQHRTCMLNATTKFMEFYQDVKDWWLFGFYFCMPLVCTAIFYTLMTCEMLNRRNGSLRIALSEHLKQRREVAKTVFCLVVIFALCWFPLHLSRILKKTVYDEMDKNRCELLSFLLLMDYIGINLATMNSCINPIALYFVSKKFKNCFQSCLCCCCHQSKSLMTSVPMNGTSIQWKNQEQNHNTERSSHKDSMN
Outline: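 Membranes from A10 rat thoracic aorta smooth muscle cells (cultured, trypsin-detached, stored at -70 °C, then thawed, homogenized and centrifuged to a membrane pellet). Samples filtered through glass fiber filters and washed, then filter-retained radioactivity counted.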

Row | SMILES | IC50 [nM]
1 | Cc1onc(NS(=O)(=O)c2cccc3c(N(C)C)cccc23)c1C | 15
2 | CC(=O)Nc1ccc(S(=O)(=O)Nc2onc(C)c2C)c2ccccc12 | 3400
3 | Cc1noc(NS(=O)(=O)c2cccc3ccccc23)c1C | 3100
4 | Cc1noc(NS(=O)(=O)c2cccc3cc(N(C)C)ccc23)c1C | 840
5 | CC(=O)Nc1ccc2c(S(=O)(=O)Nc3onc(C)c3C)cccc2c1 | 1300
6 | Cc1cc(NS(=O)(=O)c2ccc(O)cc2)no1 | 53000
7 | Cc1noc(NS(=O)(=O)c2cccc3c(N(C)C(C)C)cccc23)c1C | 4
8 | Cc1noc(NS(=O)(=O)c2cccc3ccc(N(C)C)cc23)c1C | 5600
9 | CCNc1ccc(S(=O)(=O)Nc2onc(C)c2C)cc1 | 5000
10 | CC(=O)Nc1cccc2c(S(=O)(=O)Nc3noc(C)c3C)cccc12 | 16
11 | Cc1onc(NS(=O)(=O)c2ccc(N)cc2)c1Br | 510
12 | Cc1noc(NS(=O)(=O)c2cccc3c(NC(C)C)cccc23)c1C | 5
13 | Cc1noc(NS(=O)(=O)c2cccc3c(N(C)C)cccc23)c1C [BMS-182874] | 15
14 | Cc1onc(NS(=O)(=O)c2ccc(N)cc2)c1C [SULFATROXAZOLE] | 260

Continued, values first:

Row | IC50 [nM] | SMILES
15 | 24000 | Cc1noc(NS(=O)(=O)c2ccc3c(N)cccc3c2)c1C
16 | 27500 | CC(=O)Nc1cccc2ccc(S(=O)(=O)Nc3onc(C)c3C)cc12
17 | 1450 | Cc1noc(NS(=O)(=O)c2cccc3ccc(N)cc23)c1C
18 | 10000 | Cc1noc(NS(=O)(=O)c2ccc3ccc(N)cc3c2)c1C
19 | 2400 | Cc1noc(NS(=O)(=O)c2cccc3cc(N)ccc23)c1C
20 | 1400 | Cc1noc(NS(=O)(=O)c2ccc3ccc(N(C)C)cc3c2)c1C
21 | 9800 | Cc1noc(NS(=O)(=O)c2ccc3cccc(N)c3c2)c1C
22 | 3500 | Cc1noc(NS(=O)(=O)c2ccc(N)c3ccccc23)c1C
23 | 1300 | Cc1noc(NS(=O)(=O)c2cccc(N)c2)c1C
24 | 42000 | CC(=O)Nc1ccc2ccc(S(=O)(=O)Nc3onc(C)c3C)cc2c1
25 | 31500 | Cc1noc(NS(=O)(=O)c2ccc3cccc(N(C)C)c3c2)c1C
26 | 600 | Cc1noc(NS(=O)(=O)c2ccc3cc(N)ccc3c2)c1C
27 | 84000 | Cc1noc(NS(=O)(=O)c2ccc(N(C)C)cc2)c1C
28 | 3800 | CC(=O)Nc1ccc2cc(S(=O)(=O)Nc3onc(C)c3C)ccc2c1
